Reference: ChEMBL document CHEMBL2057126, “Discovery of new inhibitors of Cdc25B dual specificity phosphatases by structure-based virtual screening” (J Med Chem, 2012)
The source made the active and inactive calls. The rule behind the calls is not given here.

How the values were obtained:
[1] = target: T1, M-phase inducer phosphatase 1 (Homo sapiens) (UniProt P30304); test: Inhibition of recombinant phosphatase activity of Cdc25A catalytic domain expressed in Escherichia coli BL21(DE3) using OMFP as substrate at 100 uM after 15 mins by fluorimetric assay
T1 sequence (whole entry): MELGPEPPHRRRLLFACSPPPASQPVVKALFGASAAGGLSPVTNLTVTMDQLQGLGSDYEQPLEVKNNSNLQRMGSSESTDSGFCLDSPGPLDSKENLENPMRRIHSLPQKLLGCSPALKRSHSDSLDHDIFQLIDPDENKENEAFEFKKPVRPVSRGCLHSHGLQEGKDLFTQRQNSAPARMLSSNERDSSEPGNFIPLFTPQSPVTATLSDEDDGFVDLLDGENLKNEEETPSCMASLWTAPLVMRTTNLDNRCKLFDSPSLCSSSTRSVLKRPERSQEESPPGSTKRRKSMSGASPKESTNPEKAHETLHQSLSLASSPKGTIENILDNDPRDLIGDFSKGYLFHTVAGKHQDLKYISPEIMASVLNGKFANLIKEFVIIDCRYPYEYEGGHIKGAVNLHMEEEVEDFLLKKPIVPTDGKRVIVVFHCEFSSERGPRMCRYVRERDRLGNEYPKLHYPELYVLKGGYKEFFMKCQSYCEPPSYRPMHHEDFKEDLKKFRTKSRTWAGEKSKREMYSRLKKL

[2] = target: T2, M-phase inducer phosphatase 2 (Homo sapiens) (UniProt P30305); test: Inhibition of recombinant phosphatase activity of Cdc25B catalytic domain expressed in Escherichia coli BL21(DE3) using OMFP as substrate at 100 uM after 15 mins by fluorimetric assay
T2 sequence (whole entry): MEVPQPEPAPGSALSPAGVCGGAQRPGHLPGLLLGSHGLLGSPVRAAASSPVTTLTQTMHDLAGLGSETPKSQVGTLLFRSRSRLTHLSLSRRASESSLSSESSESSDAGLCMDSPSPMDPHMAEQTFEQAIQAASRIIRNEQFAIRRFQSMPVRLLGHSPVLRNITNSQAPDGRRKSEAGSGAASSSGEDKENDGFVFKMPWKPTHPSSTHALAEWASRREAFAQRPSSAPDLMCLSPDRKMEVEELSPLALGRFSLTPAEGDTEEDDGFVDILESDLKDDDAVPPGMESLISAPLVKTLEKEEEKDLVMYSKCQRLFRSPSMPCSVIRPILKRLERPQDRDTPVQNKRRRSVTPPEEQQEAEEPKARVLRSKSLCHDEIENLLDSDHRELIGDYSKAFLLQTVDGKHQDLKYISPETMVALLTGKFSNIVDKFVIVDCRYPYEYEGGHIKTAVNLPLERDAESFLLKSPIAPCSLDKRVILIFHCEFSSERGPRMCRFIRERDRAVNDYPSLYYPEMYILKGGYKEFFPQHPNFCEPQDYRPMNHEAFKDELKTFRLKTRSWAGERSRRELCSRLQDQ

[3] = target: T3, M-phase inducer phosphatase 3 (Homo sapiens) (UniProt P30307); test: Inhibition of recombinant phosphatase activity of Cdc25C catalytic domain expressed in Escherichia coli BL21(DE3) using OMFP as substrate at 100 uM after 15 mins by fluorimetric assay
T3 sequence (whole entry): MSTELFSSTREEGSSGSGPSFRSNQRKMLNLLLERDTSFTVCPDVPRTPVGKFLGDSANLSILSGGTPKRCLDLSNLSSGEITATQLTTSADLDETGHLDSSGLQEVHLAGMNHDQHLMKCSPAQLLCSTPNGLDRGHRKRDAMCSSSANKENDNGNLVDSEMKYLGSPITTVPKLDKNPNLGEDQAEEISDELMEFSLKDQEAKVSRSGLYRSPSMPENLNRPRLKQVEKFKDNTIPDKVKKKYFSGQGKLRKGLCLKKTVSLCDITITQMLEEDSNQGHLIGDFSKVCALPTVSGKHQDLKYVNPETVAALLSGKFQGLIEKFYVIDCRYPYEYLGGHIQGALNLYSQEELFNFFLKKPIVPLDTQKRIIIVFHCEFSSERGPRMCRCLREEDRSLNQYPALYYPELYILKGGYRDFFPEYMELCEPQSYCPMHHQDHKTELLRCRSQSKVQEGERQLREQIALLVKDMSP

[4] = target: T2, M-phase inducer phosphatase 2 (Homo sapiens); test: Reversible inhibition of recombinant phosphatase activity of Cdc25B catalytic domain expressed in Escherichia coli BL21(DE3) assessed as residual activity of enzyme measured after 10 fold dilution at 100 uM preincubated for 20 mins
In short: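 Cdc25B (0.5 μg) preincubated 20 min at room temperature with 100 μM inhibitor or DMSO vehicle, then diluted 10-fold. Residual phosphatase activity was read after adding OMFP substrate and expressed as percent of the untreated control. Mean ± SD of three determinations.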

[5] = target: T2, M-phase inducer phosphatase 2 (Homo sapiens); test: Reversible inhibition of recombinant phosphatase activity of Cdc25B catalytic domain expressed in Escherichia coli BL21(DE3) assessed as residual activity of enzyme measured after 10 fold dilution at 100 uM preincubated for 20 mins
[6] = target: T2, M-phase inducer phosphatase 2 (Homo sapiens); test: Inhibition of recombinant phosphatase activity of Cdc25B catalytic domain expressed in Escherichia coli BL21(DE3) using OMFP as substrate at 50 uM by spectrofluorimetric analysis
In short: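 Single-point screen: percent inhibition of Cdc25B phosphatase activity (OMFP hydrolysis) measured with inhibitor at 50 μM.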

[7] = target: T4, M-phase inducer phosphatase 2 (Homo sapiens, UniProt P30305); test: Inhibition of recombinant phosphatase activity of Cdc25B catalytic domain expressed in Escherichia coli BL21(DE3) using OMFP as substrate by spectrofluorimetric analysis
T4 sequence (P30305 whole entry): T2 sequence (whole entry)

[8] = target: T2, M-phase inducer phosphatase 2 (Homo sapiens); test: Reversible inhibition of recombinant phosphatase activity of Cdc25B catalytic domain expressed in Escherichia coli BL21(DE3) assessed as residual activity of enzyme measured after 10 fold dilution at 50 uM preincubated for 20 mins
In short: (§1)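 Dilution test: Cdc25B pretreated with inhibitor for up to 20 min, mixture diluted 10-fold, and residual phosphatase activity measured to judge reversible versus irreversible inhibition.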

[9] = target: T5, M-phase inducer phosphatase 1 (Homo sapiens, UniProt P30304); test: Inhibition of recombinant phosphatase activity of Cdc25A catalytic domain expressed in Escherichia coli BL21(DE3) using OMFP as substrate by spectrofluorimetric analysis
T5 sequence (P30304 whole entry): T1 sequence (whole entry)
In short: (§2)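 Purified recombinant Cdc25A catalytic domain; phosphatase activity measured as OMFP hydrolysis versus inhibitor concentration to derive IC50, with Ki calculated from kinetic measurements. Results are averages ± SD of three determinations.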

[10] = target: T5, M-phase inducer phosphatase 1; test: Inhibition of recombinant phosphatase activity of Cdc25A catalytic domain expressed in Escherichia coli BL21(DE3) using OMFP as substrate by Lineweaver-Burk plot analysis; in short: as §2
[11] = target: T4, M-phase inducer phosphatase 2; test: Competitive inhibition of recombinant phosphatase activity of Cdc25B catalytic domain expressed in Escherichia coli BL21(DE3) using OMFP as substrate by Lineweaver-Burk plot analysis
[12] = target: T2, M-phase inducer phosphatase 2 (Homo sapiens); test: Irreversible inhibition of recombinant phosphatase activity of Cdc25B catalytic domain expressed in Escherichia coli BL21(DE3) assessed as residual activity of enzyme measured after 10 fold dilution at 50 uM preincubated for 20 mins; in short: as §1

Row | SMILES | inhibition [1] [%] | inhibition [2] [%] | inhibition [3] [%] | inhibition [6] [%] | further results
1 | CC1C2C=CC1C(c1c3ccc(=O)c(O)c-3oc3c(O)c(O)ccc13)C2C(=O)O (stereo unspecified) | 98 | 98 | 98 |  | inhibition [4]: Active
2 | O=C(O)c1ccccc1-c1ccccc1C(=O)Nc1ccc2c(c1)nc(O)c1ccccc12 | 66 | 45 | 48 |  | inhibition [5]: Active
3 | Nc1ccc(-c2ccc(Nc3cc(S(=O)(=O)O)c(N)c4c3C(=O)c3ccccc3C4=O)cc2)c(S(=O)(=O)O)c1 | 72 | 89 | 49 |  | 
4 | O=C(O)c1cccc(Oc2ccc(C(=O)O)c([N+](=O)[O-])c2)c1 |  |  |  | 37 | 
5 | O=C(O)c1ccccc1C(=O)c1cccc2ccccc12 |  |  |  | 41 | 
6 | O=C(O)c1ccccc1C(=O)CCC(=O)c1ccccc1C(=O)O |  |  |  | 20 | 
7 | Sc1ccc2ccccc2c1CNCc1ccccc1 | 35 | 60 | 53 |  | 
8 | O=C(O)C1CCCN1Cc1c[nH]c2ccccc12 (stereo unspecified) | 39 | 37 | 45 |  | 
9 | CC(C)(Oc1ccc(-c2cccc3ccccc23)cc1)C(=O)O | 47 | 40 | 50 |  | inhibition [5]: Active
10 | O=C(O)c1ccccc1C(=O)c1cccc([N+](=O)[O-])c1 |  |  |  | 17 | 
11 | Nc1ccc(Cc2ccc(N)c(C(=O)O)c2)cc1C(=O)O |  |  |  | 52 | IC50 [7]: 23.8 µM; inhibition [8]: Active
12 | COc1ccc(Cc2ccc3[nH]c(=O)cc(C)c3c2)cc1S(=O)(=O)O |  |  |  |  | IC50 [7]: 133 µM; IC50 [9]: 86 µM; Ki [10]: 203 µM; Ki [11]: 84 µM
13 | O=C(O)c1ccccc1C(=O)c1ccc(-c2ccccc2)cc1 |  |  |  | 54 | IC50 [7]: 23.1 µM; inhibition [8]: Active
14 | CNc1ccc(C(=O)c2ccccc2C(=O)O)cc1[N+](=O)[O-] |  |  |  | 65 | IC50 [7]: 7.9 µM; inhibition [8]: Active
15 | O=C(C(=O)c1ccc(O)c(O)c1)c1ccc(O)c(O)c1 |  |  |  | 22 | 
16 | O=C(O)c1ccccc1C(=O)c1ccc(O)c([N+](=O)[O-])c1 |  |  |  | 13 | 

Row | SMILES | inhibition [1] [%] | inhibition [2] [%] | inhibition [3] [%] | inhibition [6] [%] | further results
17 | O=C1C=C(Nc2cccc(C(=O)O)c2)c2ccccc2C1=O |  |  |  | 85 | IC50 [7]: 4.2 µM; inhibition [12]: Active
18 | COc1cc(O)c(C(=O)c2ccccc2)cc1S(=O)(=O)O |  |  |  | 49 | 
19 | O=C1C=C(Nc2nc(O)cc(C(=O)O)n2)c2ccccc2C1=O |  |  |  | 60 | inhibition [12]: Active
20 | CN(CCC(=O)O)C1=Nc2ccc(Cl)cc2C(c2ccccc2)=[N+]([O-])C1 | 28 | 43 | 48 |  | inhibition [5]: Active
21 | Nc1ccc(C(=O)O)cc1S(=O)(=O)c1cc(C(=O)O)ccc1N |  |  |  | 62 | IC50 [7]: 20.1 µM; inhibition [8]: Active
22 | O=C(O)c1ccccc1C(=O)c1ccc(Cl)c([N+](=O)[O-])c1 |  |  |  | 13 | 
23 | O=C(O)c1cc(C(=O)C(=O)c2cc(C(=O)O)c(O)c3ccccc23)c2ccccc2c1O |  |  |  | 26 | 
24 | O=C(O)c1ccc(C(=O)c2ccccc2C(=O)O)cc1 |  |  |  | 12 | 
25 | NS(=O)(=O)c1cc2c(cc1Cl)N=C(CCC(=O)O)NS2(=O)=O | 21 | 41 | 47 |  | inhibition [5]: Active
26 | CC1=NN(c2ccc(S(=O)(=O)O)cc2)C(=O)/C1=C/c1ccc(Cl)cc1 | 17 | 46 | 54 |  | inhibition [5]: Active
27 | O=C(Nc1ccc2ncccc2c1)Nc1ccc2ncccc2c1 | 47 | 32 | 48 |  | inhibition [5]: Active
28 | O=C1C=C(Nc2nc(C(=O)O)cc(=O)[nH]2)c2ccccc2C1=O |  |  |  |  | IC50 [7]: 9.9 µM
29 | Cn1c(COc2ccccc2C(=O)O)nc2ccccc21 | 10 | 43 | 35 |  | inhibition [5]: Active
30 | O=C(O)c1cccc(Nc2ccccc2C(=O)O)c1 |  |  |  | 18 | 
31 | O=C(O)c1cccc(F)c1C(=O)c1ccc2ccccc2c1 |  |  |  | 34 | 
32 | CC(=O)c1ccc(C(=O)c2ccccc2C(=O)O)cc1 |  |  |  | 20 | 
